Published values collected from several papers.
Target: Receptor tyrosine-protein kinase erbB-4 (ERBB4, Homo sapiens, UniProt Q15303)

Compound | assay | conditions | remaining binding [%]
C[C@H](NC(=O)c1cnc2n1[C@](C)(Cc1ccc(C#N)cc1)C(=O)N2c1cc(Cl)c(F)c(Cl)c1)C(=O)NC1(c2ccccn2)CC1 | cell-free assay, competition with immobilised ligand | 1 µM | 100
CN(C)c1nccc(-c2cnc3ncccn23)n1 | binding | 1 µM | 89
CCN1CCN(Cc2ccc(C(=O)Nc3ccc(C)c(Oc4ccc5c(c4)CC(=O)N5)c3)cc2C(F)(F)F)CC1 | binding, competition with immobilised ligand | 1 µM | 100
N#Cc1ccccc1CSc1nnc2c(n1)[nH]c1ccccc12 | binding, competition with immobilised ligand | 10 µM | 74
O=C(NCCCN1CCOCC1)c1ccc(Nc2nccc(-c3cc4ccccc4s3)n2)cc1 | binding, competition with immobilised ligand | 1 µM | 86
CN(c1nccc(-c2cnn3ncccc23)n1)C1CC1 | binding | 1 µM | 100
O=C(NCCCN1CCOCC1)c1ccc(Nc2ncc(Cl)c(-c3ccc(Cl)s3)n2)cc1 | binding, competition with immobilised ligand | 1 µM | 100
Cc1noc([C@H]2C[C@@H](c3ccc(C(F)(F)F)cc3)CN(C(=O)N3CCS(=O)(=O)C3)C2)n1 | cell-free assay, competition with immobilised ligand | 1 µM | 100
O=C(Nc1c[nH]nc1C(=O)NC1CCNCC1)c1cc(F)cc(F)c1 | binding, competition with immobilised ligand | 1 µM | 100
C[C@H]1CCN(c2nccc(-c3cnn4ncccc34)n2)C1 | binding | 1 µM | 81
CNC(=O)[C@@H]1CC[C@@H](n2c(-c3ccc4cnccc4c3)nc3ccc(C(=O)NCc4cccc(C(N)=O)c4)cc32)C1 | binding, competition with immobilised ligand | 1 µM | 100
c1cncc(-c2cccc(Nc3nccc(NC4CCCCC4)n3)c2)c1 | binding, competition with immobilised ligand | 10 µM | 85
COc1ccc2c(c1)O[C@@H](c1ccc(OC)c(OC)c1)C[C@H]2NC(=O)C1(c2ccc3c(c2)OC(F)(F)O3)CC1 | cell-free assay, competition with immobilised ligand | 1 µM | 90
F[C@@H]1CCN(c2nccc(-c3cnn4ncccc34)n2)C1 | binding | 1 µM | 82
COc1ccc2c(O[C@@H]3C[C@H]4C(=O)N[C@]5(C(=O)O)CC5/C=C\CCCCC[C@H](NC(=O)OC5CCCC5)C(=O)N4C3)cc(-c3csc(NC(=O)C(C)C)n3)nc2c1C (stereo partly shown) | cell-free assay, competition with immobilised ligand | 1 µM | 100
CC1CCCN1c1nccc(-c2cnn3ncccc23)n1 (stereo not shown) | binding | 1 µM | 98
Nc1c(C(=O)NCc2ccc(C(=O)NCCCC3CCCCC3)cc2)cnn1-c1ccccc1 | cell-free assay, competition with immobilised ligand | 0.1 µM | 89
C=CC(=O)N1CCC(C(=O)NCC(=O)N2CCN(c3nc(-c4cnc(N)nc4C(F)F)nc(N4CCOCC4)n3)CC2)CC1 | binding, competition with immobilised ligand | 1 µM | 100
CCC(=N\O)/C(C)=C/c1ccc(F)cc1 | cell-free assay, competition with immobilised ligand | 1 µM | 66
N[C@H]1CCN(c2nccc(-c3cnn4ncccc34)n2)C1 | binding | 1 µM | 84
COc1cccc(CNC(=O)c2nc3scc(COCc4ccc(C(=O)O)cc4)c3c(=O)[nH]2)c1 | cell-free assay, competition with immobilised ligand | 1 µM | 86.1
O=C(c1ccc(Nc2ncc(Cl)c(-c3ccc(Cl)s3)n2)cc1)N1CCC(N2CCCC2)CC1 | binding, competition with immobilised ligand | 1 µM | 100
